“And” between values parts separate entries of the source, which are not always exact repeats. Equal entries are not always repeated.
Tests used:
[1] = target: T1, Hemoglobin HbA (Homo sapiens) (UniProt P69905+P68871); test: Oxygen pressure in mmHg at which the control hemoglobin solution (no compound) was 50% saturated with oxygen.; format: protein-complex assay
Method in brief: (§1)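 Purified HbA from washed, lysed erythrocytes (DEAE-Sephacel, pH 8.4 Tris elution), exchanged into 50 mM HEPES pH 7.4. Stock Hb 5.4 mM mixed 1:1 with 20 mM compound in HEPES, giving final 2.7 mM Hb and 10 mM compound (about 4:1). Control is Hb mixed with buffer alone. Oxygen dissociation curves recorded on a Hem-O-Scan analyzer. P50 in mmHg at 50% saturation.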

[2] = target: T1, Hemoglobin HbA (Homo sapiens); test: Oxygen pressure in mmHg at which the […] hemoglobin solution (in presence of 10 mM compound) was 50% saturated with oxygen.; format: protein-complex assay; method in brief: as §1
[3] = Dose-response study in whole blood at a concentration of 0.5 mM; format: tissue-based
Method in brief: (§2)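 Fresh heparinized whole blood mixed 1:1 with test compound in isosmotic 50 mM HEPES pH 7.4 containing 140 mM NaCl and 10 mM glucose. Hb after addition approximately 1.25 mM. Oxygen dissociation curves recorded on a Hem-O-Scan analyzer. P50 with compound divided by P50 of control.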

[4] = Dose-response study in whole blood at a concentration of 10.0 mM; format: tissue-based; method in brief: as §2
[5] = Dose-response study in whole blood at a concentration of 1.0 mM; format: tissue-based; method in brief: as §2
[6] = Dose-response study in whole blood at a concentration of 2.0 mM; format: tissue-based; method in brief: as §2
[7] = Dose-response study in whole blood at a concentration of 4.0 mM; format: tissue-based; method in brief: as §2

T1 sequence (P68871 2-147 partner limits assumed): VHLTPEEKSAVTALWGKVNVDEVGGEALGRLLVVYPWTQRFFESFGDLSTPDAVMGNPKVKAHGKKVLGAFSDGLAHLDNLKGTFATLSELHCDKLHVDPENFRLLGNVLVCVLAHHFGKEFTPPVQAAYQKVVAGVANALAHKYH
T1 sequence (P69905 2-142 limits assumed): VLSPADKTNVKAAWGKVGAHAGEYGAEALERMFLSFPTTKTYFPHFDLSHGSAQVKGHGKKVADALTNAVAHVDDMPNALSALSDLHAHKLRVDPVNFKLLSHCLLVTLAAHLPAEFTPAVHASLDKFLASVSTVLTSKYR

SMILES | P50c [1] | P50d [2] | P50d/P50c [3] | P50d/P50c [4] | P50d/P50c [5] | P50d/P50c [6] | P50d/P50c [7]
CC(C)(Oc1ccc(CNC(=O)c2ccccc2Cl)cc1)C(=O)O | 19 mmHg | 28 mmHg | – | – | – | – | –
Cc1ccc(NC(=O)Cc2ccc(OC(C)(C)C(=O)O)cc2)cc1 | 15 mmHg | 40 mmHg and 41 mmHg | – | – | – | – | –
CC(C)(Oc1ccc(CNC(=O)c2ccccc2)cc1)C(=O)O | 18 mmHg and 19 mmHg | 35 mmHg and 35.5 mmHg | – | – | – | – | –
CC(C)(Oc1ccc(CCNC(=O)c2ccc(Cl)cc2)cc1)C(=O)O | 18 mmHg and 17 mmHg (2×) and 18.5 mmHg | 31 mmHg [middle of 4 runs] | – | – | – | – | –
CC(C)(Oc1ccc(CC(=O)Nc2cc(Cl)cc(Cl)c2)cc1)C(=O)O | 10.3 mmHg and 11 mmHg (2×) and 19.2 mmHg (2×) | 47 mmHg [middle of 5 runs] | 1.09 | 2.93 | 1.52 | 2 | 2.72
CC(C)(Oc1ccc(NC(=O)Cc2ccccc2)cc1)C(=O)O | 19.5 mmHg | 35 mmHg | – | – | – | – | –
CC(C)(Oc1ccc(NC(=O)Nc2ccc(Cl)c(Cl)c2)cc1)C(=O)O | 18 mmHg | 32 mmHg | – | – | – | – | –
Cc1cc(C)cc(NC(=O)Cc2ccc(OC(C)(C)C(=O)O)cc2)c1 | 19 mmHg and 19.2 mmHg (2×) | 75.5 mmHg and 76.5 mmHg and 78 mmHg | 1.07 | 3 | 1.53 | 1.93 | 2.61
CC(C)(Oc1ccc(CC(=O)Nc2ccccc2)cc1)C(=O)O | 20.5 mmHg and 19 mmHg | 63 mmHg and 54 mmHg | – | – | – | – | –
CC(C)(Oc1ccc(CC(=O)Nc2ccc(C(F)(F)F)cc2)cc1)C(=O)O | 20 mmHg and 17.5 mmHg (2×) and 18 mmHg | 44 mmHg [middle of 4 runs] | – | – | – | – | –
CC(C)(Oc1ccc(CC(=O)Nc2c(Cl)cccc2Cl)cc1)C(=O)O | 18 mmHg | 34 mmHg and 35 mmHg | – | – | – | – | –
CC(C)(Oc1ccc(NC(=O)Nc2cc(Cl)c(Cl)c(Cl)c2)cc1)C(=O)O | 18 mmHg and 14 mmHg (2×) | 48 mmHg and 35 mmHg and 36 mmHg | – | – | – | – | –
CC(C)(Oc1ccc(CNC(=O)c2ccc(Cl)cc2)cc1)C(=O)O | 19 mmHg (2×) and 18 mmHg | 48 mmHg (2×) and 49 mmHg | – | – | – | – | –
CC(C)(Oc1ccc(CNC(=O)c2cc(Cl)c(Cl)c(Cl)c2)cc1)C(=O)O | 19 mmHg (2×) and 11.5 mmHg | – | – | – | – | – | –
CC(C)(Oc1ccc(CC(=O)Nc2ccc(Cl)cc2)cc1)C(=O)O | 15.5 mmHg and 19 mmHg and 18.5 mmHg (2×) | 52 mmHg [middle of 4 runs] | – | – | – | – | –
CC(C)(Oc1ccc(NC(=O)Nc2cc(Cl)cc(Cl)c2)cc1)C(=O)O | 11.8 mmHg and 18 mmHg (2×) | 44 mmHg and 65 mmHg and 63 mmHg | 0.96 | 2.25 | 1.15 | 1.7 | 1.84
CC(C)(Oc1ccc(CC(=O)Nc2ccc(F)cc2)cc1)C(=O)O | 20 mmHg and 17.5 mmHg | 52 mmHg and 44 mmHg | – | – | – | – | –
CC(C)(Oc1ccc(CNC(=O)c2cc(Cl)cc(Cl)c2)cc1)C(=O)O | 19 mmHg | 48.5 mmHg and 47 mmHg and 46 mmHg | – | – | – | – | –
CC(C)c1ccc(NC(=O)Cc2ccc(OC(C)(C)C(=O)O)cc2)cc1 | 19.5 mmHg and 19 mmHg (2×) | 57 mmHg and 56.5 mmHg and 57.8 mmHg | – | – | – | – | –
CC(C)(Oc1ccc(CC(=O)Nc2cc(Cl)c(Cl)c(Cl)c2)cc1)C(=O)O | 12 mmHg and 19 mmHg (2×) | 37 mmHg and 60 mmHg and 63 mmHg | – | – | – | – | –
CC(C)(Oc1ccc(CCNC(=O)c2ccccc2)cc1)C(=O)O | 18 mmHg | 32 mmHg | – | – | – | – | –
CC(C)(Oc1ccc(CNC(=O)c2cccc(Cl)c2)cc1)C(=O)O | 18 mmHg and 19 mmHg | 37 mmHg | – | – | – | – | –
CC(C)(Oc1ccc(CC(=O)Nc2ccc(Cl)c(Cl)c2)cc1)C(=O)O | 18.2 mmHg and 18 mmHg | 65 mmHg | – | – | – | – | –
CC(C)(Oc1ccc(CNC(=O)c2ccc(Cl)c(Cl)c2)cc1)C(=O)O | 19 mmHg and 18 mmHg | 38.5 mmHg and 40 mmHg | – | – | – | – | –
CC(C)(Oc1ccc(NC(=O)Cc2ccc(Cl)cc2)cc1)C(=O)O | 19 mmHg (4×) and 21 mmHg | 44 mmHg [middle of 5 runs] | – | – | – | – | –

— ChEMBL document CHEMBL1125253, “Allosteric modifiers of hemoglobin. 1. Design, synthesis, testing, and structure-allosteric activity relationship of novel hemoglobin oxygen affinity decreasing agents” (J Med Chem, 1991)
